# Data from the EternaBench riboswitch data.
# Test system: MS2 coat protein
# Experiment: apparent Kd, MS2 coat protein; higher = weaker binding; RNA-MaP array; tryptophan 2.4 mM where present
# Procedure, shortened: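 SNAP-549-labelled MS2 coat protein, doubled from 0.7 or 1.5 nM to 3 µM, was titrated over designs transcribed by stalled E. coli RNA polymerase on Illumina sequencing-chip clusters. Titrations were run without and then with constant ligand in 100 mM Tris-HCl pH 7.5, 80 mM KCl, 4 mM MgCl2, BSA, DTT, yeast tRNA and Tween-20. The apparent Kd is the median of filtered per-cluster fits to green signal normalised to red-channel RNA signal and control-cluster median Fmax.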
# [1] = designed as: OFF switch for tryptophan, no ligand
# [2] = ligand present: tryptophan, designed as: OFF switch for tryptophan
# [3] = designed as: ON switch for tryptophan, no ligand
# [4] = ligand present: tryptophan, designed as: ON switch for tryptophan
Sequence,apparent Kd [1] [nM],apparent Kd [2] [nM],apparent Kd [3] [nM],apparent Kd [4] [nM]
AUAACGAGUGGUGGAUAAUCCUCAUGUAAACGAGGACCGGUACGGCCGCCACUCGAUAACAUGAGGAUCACCCAUGUAAUAAUAA,13.2,10.3,–,–
AUUCAUGGAAACAUGACAUAGGGAUCUAUCCGAGGACCGGUACGGCCGCCACUCGCGUGGAGGCACAUGAGGAUCACCCAUGUUA,–,–,278,432
ACACCAUACAUGAGGAUCACCCAUGUUACACGAGGACCGGUACGGCCGCCACUCGAAUUCAGGAAACCUCGGAUAAUAUUGUGAA,–,–,25.9,33.2
GGCACAUAGUCGGCCGCCACUAGUGGGAAAUGGGAGAACAUGAGGAUCACCCAUGUAUUAUAGCCUAGGACCGGGACUAUGUGCC,74.8,105,–,–
AUUAAGGAUAUGUAGACGGCGGAGAAGAGACGAGGACCGGUACGGCCGCCACUCGUGUUAGUUAACAUGAGGAUCACCCAUGUAA,–,–,49.7,22
AGAUGAGUCACGGCCGCCACUCACUACAGGUUCACCCUUGGUUAACAUGAGGAUCACCCAUGUGGGAGGACCGGGUGAUGAGCAU,19.9,25.1,–,–
GGUUACUCUACGGCCGCCACUGUUAAAUAAUAAACCUGUACAUAAACAUGAGGAUCACCCAUGUACAGGACCGGGUAGUGUAACC,–,–,32.1,16.1
AGCCGGAUUACGGCCGCCACUGUAGACGUGACGAAAGUCGCGUCAACAUGAGGAUCACCCAUGUACAGGACCGGGUGGUCGGGCG,–,–,161,27.5
GAUCGAAAUAACGUCUAGGAAAACUAGACGCGAGGACCGGUACGGCCGCCACUCGGGUGGCACAUGAGGAUCACCCAUGUAGAUC,78.7,105,–,–
GUAGCGACGGCGGCCGCCACUCACAGGUGAGGGUAGACCAACCUUCACAUGAGGAUCACCCAUGUGAGGACCGGGCUGUCGCUAC,90.9,146,–,–
CUCAUCCACGCGGCCGCCACUAUAUUGUGGUGCGUAUGUGUCGUAAUACAUGAGGAUCACCCAUGUAGGACCGGGCGUGGAUGAG,10.8,20.4,–,–
GGCCAUGGAAACAUGGCGGCGGCGUAUGCGCGAGGACCGGUACGGCCGCCACUCGGGCGACAUGAGGAUCACCCAUGUUCCUCAU,182,478,–,–
UGUCAGCGAAAGUUGACAUGUCUUACCGGUCGAGGACCGGUACGGCCGCCACUCGAUCUCUCGCACAUGAGGAUCACCCAUGUCG,–,–,12.7,11.2
UCUGCCGCGGCUCCGAUCCUCCUGUAGUUCCGAGGACCGGUACGGCCGCCACUCGUAGCACAUGAGGAUCACCCAUGUCUUGCGG,9.45,11.2,–,–
UCGUUUUAGUCGGCCGCCACUGUGAGCAUGGUUAACAUGAGGAUCACCCAUGUCCCGUACUAUAACAGGACCGGGACGUAGUUGC,–,–,93,22.8
AGAGCAUUGACGGCCGCCACUCAUGUCACAUGAGGAUCACCCAUGUGAUGGGUGAUAGCCCGGUCGAGGACCGGGUCAAUGCUCA,–,–,17.2,18
AAUGUAUGGCACAUGAGGAUCACCCAUGUGCGAGGACCGGUACGGCCGCCACUCGGUCCUGGGAACUUAUUACUAUACAUUAAUG,11.9,23.3,–,–
GGCGCUGCGUCGGCCGCCACUAGUGGGUAAUGGGUGUACAUGAGGAUCACCCAUGUAUUUUGGCCUAGGACCGGGACGUGGCGCC,453,503,–,–
CUAAAUAUAUCGGCCGCCACUUACUCAUGAGGUAACAACAUGAGGAUCACCCAUGUUUGAGGAUCAAGGACCGGGAUAUAUUUAG,–,–,27.8,19
GCAUCCUAGUCGGCCGCCACUACAACAUGAGGAUCACCCAUGUGUGGGAGAUCCGUCCUACGAAGUAGGACCGGGACUAGGAUGC,–,–,272,444
CUAUAAGUACCGGUCCUCAGAUCCUCAUGACGAGGACCGGUACGGCCGCCACUCGAAACAUGAGGAUCACCCAUGUAAUAAUAAU,18.3,18.6,–,–
AAGACCAGGAGGUGAUCCUAACUGGUCCAACGAGGACCGGUACGGCCGCCACUCGAAUAAACAUGAGGAUCACCCAUGUAAUAAU,–,–,98.1,225
AAUGUAUUCCACAUGAGGAUCACCCAUGUGCGAGGACCGGUACGGCCGCCACUCGGUGUUGGGAUCUGUUCUGAAUACAUUAAUG,29,114,–,–

Sequence,apparent Kd [1] [nM],apparent Kd [2] [nM],apparent Kd [3] [nM],apparent Kd [4] [nM]
UUCUACGACGAUCUGGGAAAACCAGAUCGACGAGGACCGGUACGGCCGCCACUCGUGUUUCUUUAACAUGAGGAUCACCCAUGUA,–,–,20.5,14.5
GGAUAGGACACGGCCGCCACUGCGCUAGGAUACUAGAACAUUUCCUCACAUGAGGAUCACCCAUGUAGGACCGGGUGUCCUAUCG,49.6,152,–,–
AGCAACAAGUCGGCCGCCACUCAUUUAACAUGAGGAUCACCCAUGUGAAUAACAUGGUUGUAAUAGAGGACCGGGACAGUUGCAU,–,–,119,574
CCUCAUGAACAUGAGGAUCACCCAUGUACACGAGGACCGGUACGGCCGCCACUCGAAUAAGCUAAAUAUAAAUAAUAAUAAUAGC,16.9,37.6,–,–
GGGUACAUCGCGGCCGCCACUUAUGUAAAUACAUGAGGAUCACCCAUGUCGAUGGAGACAUCGGAAAGGACCGGGUGAUGUACCG,–,–,198,47.5
AUGUACAUGACGGCCGCCACUACACUGAAAGUGGUCCAGAACAUGAGGAUCACCCAUGUAUCAAGUAGGACCGGGUCAUGUACAU,361,380,–,–
UUAUAAGUACCGGUCCUCAGAUCCUCAUGACGAGGACCGGUACGGCCGCCACUCGAAACAUGAGGAUCACCCAUGUAAUAAUACU,26.4,20.2,–,–
ACAUGAGGAUCACCCAUGUGCAUGAUGAUCCGAGGACCGGUACGGCCGCCACUCGUCAUGAUGAUCUUUCAUGUUUGUCGCGCGC,–,–,329,429
AUGGACGACGAUCUGGGAAAACCAGAUCGACGAGGACCGGUACGGCCGCCACUCGUGUUUAUUUAACAUGAGGAUCACCCAUGUA,–,–,45.9,17.6
CUACAUUUGUAGAAACCGGUCAACAAUAAUCGAGGACCGGUACGGCCGCCACUCGAUGUGAAAUCACAUGAGGAUCACCCAUGUA,–,–,18,18.1
UUAUGCAGGUCGGCCGCCACUACACACAUGAGGAUCACCCAUGUAGUUACUGGGUGAAGUGGCAGUAGGACCGGGACCUGCAUAC,–,–,553,316
AUUCAUGGAAACAUGACAUAGGGAUCCGGUCGAGGACCGGUACGGCCGCCACUCGUUUGGAGGCACAUGAGGAUCACCCAUGUUA,–,–,82,67.5
AUUGUGAAGUCGGCCGCCACUGCAUAGUUUAACCUCUUUUAACAUGAGGAUCACCCAUGUAAUGACAGGACCGGGACAAUAGUAA,–,–,51.5,59.9
GAUAUAUAGGCGGCCGCCACUGAUUUUCAUAUAUAUAUAACAUGAGGAUCACCCAUGUAGAUAUACAGGACCGGGCCUAUAUAUU,–,–,14.5,13.4
UGUAUUGGAAACAGUACUAGUGAUCCGGUCCGAGGACCGGUACGGCCGCCACUCGAAAUUAAUAAACAUGAGGAUCACCCAUGUA,14.8,34.2,–,–
CUGUACAUCUCGGCCGCCACUGCUGACAUGGGAGUCACCCAUGUCCACAUGAGGAUCACCCAUGUCAGGACCGGGAGGUGUGCAG,–,–,49.8,255
AUACAUGAGGAUCACCCAUGUGAUGGCCGGCGAGGACCGGUACGGCCGCCACUCGUGAUCCGUCCUGAGAGCAAAGCCCUCAGCA,–,–,124,171
CAUCCUAGUACAUGAGGAUCACCCAUGUAUCGAGGACCGGUACGGCCGCCACUCGAAUGGCGGAUCGUUAAUCCUCUAGGAUGGA,10,13.5,–,–
UGUACCAUGUCGGCCGCCACUCAUGAUAAACAUGAGGAUCACCCAUGUGGCGUCAAAGACGCUAUGAGGACCGGGACAUGGUACU,–,–,13.2,10.6
AAUAAUAAGGCGGCCGCCACUACACAUGAGGAUCACCCAUGUCUCGCGGGCUUGCGUUGGGAUUGUAGGACCGGGCCAAUAAUAA,26.7,20.3,–,–
GGAUGCGGCACGGCCGCCACUGCGGUGGUGUGACAUGAGGAUCACCCAUGUUGUCAUGCGGCCCUUAGGACCGGGUGGCGUGUCC,46.4,47,–,–
ACAUGAGCAUCAGCCAUGUGUAUGACAUGACGAGGACCGGUACGGCCGCCACUCGACAUGAGGAUCACCCAUGUUGAGGAUCACA,10.9,14.7,–,–
